# Experimental data of several laboratories.
# KDR: Vascular endothelial growth factor receptor 2 (KDR, Homo sapiens, UniProt P35968)
# PIK3CB: Phosphatidylinositol 4,5-bisphosphate 3-kinase catalytic subunit beta isoform (PIK3CB, Homo sapiens, UniProt P42338)
# Histone acetyltransferase KAT6B: Histone acetyltransferase KAT6B (Homo sapiens, UniProt Q8WYB5)
# Trpm7 F924W: Transient receptor potential cation channel subfamily M member 7 (Trpm7, Mus musculus, UniProt Q923J1, F924W)
# DNA polymerase catalytic subunit: DNA polymerase catalytic subunit (Human cytomegalovirus, UniProt P08546)
# NOX5: NADPH oxidase 5 (NOX5, Homo sapiens, UniProt Q96PH1)
# PIK3CA: Phosphatidylinositol 4,5-bisphosphate 3-kinase catalytic subunit alpha isoform (PIK3CA, Homo sapiens, UniProt P42336)
Compound,target,assay,conditions,IC50
CC(=O)Nc1ccc(Oc2nnc(-c3ccc(Cl)cc3)c3ccccc23)cc1,KDR,"cell-free assay, inhibitor",,548 nM
Cc1nc(Nc2ccc3c(c2)C(C)(C)C(=O)N3)c2ccccc2n1,PIK3CB,"enzyme activity, inhibitor, ADP detection",,153 nM
COc1cc(C)c2cc(C(=O)NS(=O)(=O)c3ccccc3OC)oc2c1,Histone acetyltransferase KAT6B,"enzyme activity, inhibitor, TR-FRET",,68 nM
COc1cc2ncnc(Nc3ccc4c(c3)/C(=C/c3cccc(Cl)c3)C(=O)N4C)c2cc1OC,PIK3CB,"enzyme activity, inhibitor, ADP detection",,110 nM
c1ccc2c(c1)CCC[C@H]2Nc1nc2ccccc2[nH]1,Trpm7 F924W,calcium signal,,5120 nM
COc1cc2ncnc(Nc3ccc4c(c3)/C(=C/c3ccccc3)C(=O)N4C)c2cc1OC,PIK3CB,"enzyme activity, inhibitor, ADP detection",,506 nM
CC1(F)CN(C(=O)Cn2c(=O)c(C(=O)NCc3ccc(Cl)cc3)cc3nc(N4CCCC4=O)cnc32)C1,DNA polymerase catalytic subunit,"enzyme activity, inhibitor",,207 nM
Cc1coc2c1C(=O)C(=O)c1c-2ccc2c(C)cccc12,NOX5,"enzyme activity, inhibitor",,3900 nM
O=C(NS(=O)(=O)c1ccccc1-c1ccccc1)c1cc2ccc(OCCO)cc2o1,Histone acetyltransferase KAT6B,"enzyme activity, inhibitor, TR-FRET",,5940 nM
Cc1coc2c1C(=O)C(=O)c1c-2ccc2c1CCCC2(C)CO (stereo not drawn),NOX5,"enzyme activity, inhibitor",,5200 nM
Cc1nc(N(C)c2ccc3c(c2)/C(=C/c2ccccc2Cl)C(=O)N3C)c2ccccc2n1,PIK3CA,"enzyme activity, inhibitor, ADP detection",,53.4 nM
CNC(=O)c1cnc(Nc2ccccc2C)c(NC(=O)c2cc(F)cc(C(F)(F)F)c2)c1,"Phosphatidylinositol 4,5-bisphosphate 3-kinase catalytic subunit alpha isoform (PIK3CA, Homo sapiens, UniProt P42336, H1047R)","enzyme activity, inhibitor",with preincubation,334 nM
COc1cc2ncnc(N(C)c3ccc4c(c3)/C(=C/c3cccc(Cl)c3)C(=O)N4C)c2cc1OC,PIK3CB,"enzyme activity, inhibitor, ADP detection",,103 nM
COc1cc(C)c2cc(C(=O)NS(=O)(=O)c3ccc(C)cc3-c3ccccc3)oc2c1,Histone acetyltransferase KAT6B,"enzyme activity, inhibitor, TR-FRET",,41 nM
Cc1nc(N(Cc2ccccc2)c2ccc3c(c2)/C(=C/c2ccccc2)C(=O)N3Cc2ccccc2)c2ccccc2n1 (mixture of isomers),PIK3CA,"enzyme activity, inhibitor, ADP detection",,9.11 nM
N#Cc1ccc(COC[C@H]2O[C@@H](n3c(NCc4ccc(Cl)c(Cl)c4)nc4c(N)ncnc43)[C@H](O)[C@@H]2O)cc1,Trpm7 F924W,calcium signal,,5580 nM
COc1cc(C)c2cc(C(=O)NS(=O)(=O)c3cccc4ccc(C)nc34)oc2c1,Histone acetyltransferase KAT6B,"enzyme activity, inhibitor, TR-FRET",,22 nM
O=c1oc(-c2ccco2)nc2ccccc12,"Cathepsin G (CTSG, Homo sapiens, UniProt P08311)","enzyme activity, inhibitor, absorbance",pH 7.4,840 nM
CCCOc1ccc2cc(C(=O)NS(=O)(=O)c3ccccc3-c3ccccc3)oc2c1,Histone acetyltransferase KAT6B,"enzyme activity, inhibitor, TR-FRET",,12200 nM
CC1(C)CN(C(=O)Cn2c(=O)c(C(=O)NCc3ccc(Cl)cc3)cc3nccnc32)C1,DNA polymerase catalytic subunit,"enzyme activity, inhibitor",,2260 nM
Cc1nc(Nc2ccc3c(c2)C(C)(C)C(=O)N3C)c2ccccc2n1,PIK3CA,"enzyme activity, inhibitor, ADP detection",,164 nM
CNCCN1CCN(c2cnc3c(cc(C(=O)NCc4ccc(Cl)cc4)c(=O)n3CC(=O)N3CC(C)(F)C3)n2)C1=O,DNA polymerase catalytic subunit,"enzyme activity, inhibitor",,571 nM
Cc1nc(Nc2ccc3c(c2)/C(=C/c2ccccc2Cl)C(=O)N3)c2ccccc2n1,PIK3CB,"enzyme activity, inhibitor, ADP detection",,90.2 nM
COc1cc(C)c2cc(C(=O)NS(=O)(=O)c3ccc(Cl)cc3)oc2c1,Histone acetyltransferase KAT6B,"enzyme activity, inhibitor, TR-FRET",,237 nM
CC(=NNC(=O)c1ccncc1)c1ccc(Nc2nnc(-c3ccc(Cl)cc3)c3ccccc23)cc1,KDR,"cell-free assay, inhibitor",,148 nM
Cc1cc(Br)cc2oc(C(=O)NS(=O)(=O)c3ccccc3-c3ccccc3)cc12,Histone acetyltransferase KAT6B,"enzyme activity, inhibitor, TR-FRET",,150 nM
O=C(O)Cc1csc(NC(=O)c2cc3ccccc3[nH]2)n1,KDR,"enzyme activity, inhibitor, ELISA",,1210 nM
